Measurements gathered from unrelated publications.
Target: Serine/threonine-protein kinase 25 (STK25, Homo sapiens, UniProt O00506)

The remaining binding of `COc1cnc(Nc2cccc(S(N)(=O)=O)c2)nc1N1CCN(c2ccccc2)CC1` is reported as 100% (binding; competition with immobilised ligand; 1 µM).
The remaining binding of `CN(C)c1nccc(-c2cnn3ncccc23)n1` is reported as 90% (binding; 1 µM).
`C[C@@H](c1ccc(-n2cnc3c(N)ncnc32)cc1)N1CCc2nn(C)c(Cc3ccccc3)c2C1=O` gave a remaining binding of 86% (binding; competition with immobilised ligand; 0.1 µM).
`Cc1cnn2ncc(-c3ccnc(N(C)C)n3)c2c1` gave a remaining binding of 100% (binding; 1 µM).
The remaining binding of `CNC(=O)Nc1ccc2c(c1)CC[C@@]21OC(=O)N(CC(=O)N(Cc2ccc(F)cc2)[C@@H](C)C(F)(F)F)C1=O` is reported as 99% (cell-free assay; competition with immobilised ligand; 1 µM).
`O=C(c1ccc(Nc2nccc(-c3cc4ccccc4s3)n2)cc1)N1CCC(N2CCCC2)CC1` gave a remaining binding of 22% (binding; competition with immobilised ligand; 1 µM).
With `CN(C)C(=O)Cn1cc(-c2nc(C3(c4ccc(-c5cnc(N)nc5)cc4)CC3)no2)cn1` the remaining binding was 100% (cell-free assay; competition with immobilised ligand; 1 µM).
`O=C(c1ccc(Nc2ncc(Cl)c(-c3ccc(Cl)s3)n2)cc1)N1CCC(N2CCCC2)CC1` has a remaining binding of 22% (binding; competition with immobilised ligand; 1 µM).
`c1cnn2ncc(-c3ccnc(N4CCC45COC5)n3)c2c1` has a remaining binding of 100% (binding; 1 µM).
`C=CC(=O)N1CCC(C(=O)NCC(=O)N2CCN(c3nc(-c4cnc(N)nc4C(F)F)nc(N4CCOCC4)n3)CC2)CC1` has a remaining binding of 96% (binding; competition with immobilised ligand; 1 µM).
With `CNC(=O)[C@@H]1CC[C@@H](n2c(-c3ccc4cnccc4c3)nc3ccc(C(=O)NCc4cccc(C(N)=O)c4)cc32)C1` the remaining binding was 100% (binding; competition with immobilised ligand; 1 µM).
`C[C@H]1CCN(c2nccc(-c3cnn4ncccc34)n2)C1` gave a remaining binding of 100% (binding; 1 µM).
The remaining binding of `O=C(NCCCN1CCOCC1)c1ccc(Nc2nccc(-c3cc4ccccc4s3)n2)cc1` is reported as 67% (binding; competition with immobilised ligand; 1 µM).
`CC1=C(C#N)[C@@H](c2ccc3[nH]nc(C)c3c2)C(C#N)=C(c2ccc(Cl)cc2)N1` gave a remaining binding of 100% (cell-free assay; competition with immobilised ligand; 1 µM).
For `N[C@H]1CCN(c2nccc(-c3cnn4ncccc34)n2)C1`, the remaining binding was 100% (binding; 1 µM).
`CCCOc1ccc([C@H]2[C@H](C(=O)O)[C@@H](c3ccc4c(c3)OCO4)CN2CC(=O)Nc2c(CC)cccc2CC)cc1` has a remaining binding of 100% (cell-free assay; competition with immobilised ligand; 1 µM).
For `O=C(Nc1c[nH]nc1C(=O)NC1CCNCC1)c1cc(F)cc(F)c1`, the remaining binding was 85% (binding; competition with immobilised ligand; 1 µM).
`CCC(=O)N[C@H]1CC[C@@H](C(=O)N(C)c2ccc(-c3nc4ccccc4o3)cc2)C1` gave a remaining binding of 100% (cell-free assay; competition with immobilised ligand; 1 µM).
For `c1cncc(-c2cccc(Nc3nccc(NC4CCCCC4)n3)c2)c1`, the remaining binding was 100% (binding; competition with immobilised ligand; 10 µM).
With `CC(=O)C1=C(C)N(c2cccc(C(F)(F)F)c2)C(=O)N[C@@H]1c1ccc(C#N)nc1` the remaining binding was 89.9% (cell-free assay; competition with immobilised ligand; 1 µM).
`CN(C)c1nccc(-c2cnc3ncccn23)n1` has a remaining binding of 100% (binding; 1 µM).
